In PubChem BioAssay AID504818 (Southern Research Specialized Biocontainment Screening …, 2011):
Values joined by “and” are separate entries in the source; they are usually repeats but may differ in a detail not shown here. Identical values can stand only once. Active and inactive are the calls of the source.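 How the source made its calls: active means any dose giving under 70% viability, per first replicate; inactive means the rest.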

Key:
[1] = test system: HEp-2 viability, ATP luminescence; assay: viability loss in HEp-2 cells – cell-based, synthesized compounds, set 8, cytotoxicity control for RSV inhibitor project, SAR follow-up (AID 504818)
Summary of the method: (§1)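 material = HEp-2 cells without virus | amount = 10,595 HEp-2 cells per well | compound dosing = eight 1:2 steps, 0.39–50 µM, 0.5% DMSO | incubation = 6 d compound exposure, 37 °C | detection = ATP luminescence (CellTiter-Glo) | read-out basis = % viability and CC50 (0–100 bounded fit) | control set = cell-only wells as 100% reference | replication = triplicate wells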

[2] = as above; settings: HEp-2 viability, ATP luminescence; at 50 µM (top of the series)
Summary of the method: as §1

Q: For `Cc1ccc(Cl)cc1NC(=O)[C@@H]1CCCN1S(=O)(=O)c1cccc2cccnc12`, which CC50 [1] is on record?
A: Its CC50 is 9.25 µM.

Q: Which CC50 [1] does the source give for `COCCCNC(=O)c1ccc(Cn2c(=O)c3ccccc3n(Cc3cc(C)on3)c2=O)cc1` here?
A: Its CC50 is 7 µM.

Q: With `Cc1ccc(Cn2c(=O)n(Cc3ccc(C(=O)NC(C)(C)C)cc3)c(=O)c3ccccc32)cc1` as the compound, how does the CC50 [1] read?
A: The CC50 was 10.2 µM.

Q: Which CC50 [1] does the source give for `Cc1ccc(C)c(NC(=O)[C@@H]2CCCN2S(=O)(=O)c2cccc3cccnc23)c1` here?
A: The CC50 was 36.2 µM and 32.9 µM.

Q: Which viability [2] does the source give for `COc1ccc(C)cc1NC(=O)[C@@H]1CCCN1S(=O)(=O)c1cccc2cccnc12` here?
A: The viability was 82% (inactive).

Q: With `O=C(Nc1ccccc1)[C@@H]1CCCN1S(=O)(=O)c1cccc2cccnc12` as the compound, how does the CC50 [1] read?
A: Its CC50 is 38.4 µM.

Q: For `Cc1ncccc1NC(=O)[C@@H]1CCCN1S(=O)(=O)c1cccc2cccnc12`, which viability [2] is on record?
A: Its viability is 72.6% (inactive).

Q: For `Cc1ccc(F)cc1NC(=O)[C@@H]1CCCN1S(=O)(=O)c1cccc2cccnc12`, which CC50 [1] is on record?
A: The CC50 was 22.5 µM.

Q: With `Cc1ccc(Cl)c(NC(=O)[C@@H]2CCCN2S(=O)(=O)c2cccc3cccnc23)c1` as the compound, how does the CC50 [1] read?
A: Its CC50 is 13.6 µM.

Q: With `Cc1ccc(NC(=O)C(C)NS(=O)(=O)c2cccc3cccnc23)c(C)c1` (stereo unspecified) as the compound, how does the viability [2] read?
A: The viability was 77.7% (inactive).

Q: For `COCCCNC(=O)c1ccc(Cn2c(=O)c3ccc(Br)cc3n(Cc3ccc(C)cc3)c2=O)cc1`, which CC50 [1] is on record?
A: The CC50 was 39 µM.

Q: Which CC50 [1] does the source give for `COCCCNC(=O)c1ccc(Cn2c(=O)c3ccccc3n(C)c2=O)cc1` here?
A: Its CC50 is 15 µM.

Q: With `Cc1ccc(C(C)(C)C)cc1NC(=O)[C@@H]1CCCN1S(=O)(=O)c1cccc2cccnc12` as the compound, how does the CC50 [1] read?
A: The CC50 was 6.2 µM.

Q: With `Cc1ccc(NC(=O)C2CCCN2S(C)(=O)=O)c(C)c1` (stereo unspecified) as the compound, how does the viability [2] read?
A: The viability was 96.3% (inactive).

Q: With `Cc1cc(C)cc(NC(=O)[C@@H]2CCCN2S(=O)(=O)c2cccc3cccnc23)c1` as the compound, how does the CC50 [1] read?
A: Its CC50 is 32.2 µM.

Q: Which CC50 [1] does the source give for `Cc1ccc(NC(=O)C2CCCN2S(=O)(=O)c2cccc3cccnc23)c(C)c1` (stereo unspecified) here?
A: Its CC50 is 33.4 µM.

Q: For `Cc1ccc(C(C)C)cc1NC(=O)[C@@H]1CCCN1S(=O)(=O)c1cccc2cccnc12`, which CC50 [1] is on record?
A: The CC50 was 10.6 µM.

Q: For `Cc1ccc(C(F)(F)F)cc1NC(=O)[C@@H]1CCCN1S(=O)(=O)c1cccc2cccnc12`, which CC50 [1] is on record?
A: The CC50 was 3.7 µM.

Q: Which CC50 [1] does the source give for `Cc1ccc(NC(=O)[C@@H]2CCCN2S(=O)(=O)c2cccc3cccnc23)c(C)c1` here?
A: Its CC50 is 33 µM.

Q: For `Cc1ccc(NC(=O)C2CCCN2S(=O)(=O)c2cccc3ccccc23)c(C)c1` (stereo unspecified), which CC50 [1] is on record?
A: The CC50 was 18.4 µM.

Q: With `Cc1ccc(NC(=O)[C@H]2CCCN2S(=O)(=O)c2cccc3cccnc23)c(C)c1` as the compound, how does the CC50 [1] read?
A: Its CC50 is 40.9 µM.

Q: For `Cc1ccc(NC(=O)[C@@H]2CCCN2S(=O)(=O)c2cccc3cccnc23)cc1`, which CC50 [1] is on record?
A: The CC50 was 33.1 µM.

Q: Which CC50 [1] does the source give for `Cc1cccc(NC(=O)[C@@H]2CCCN2S(=O)(=O)c2cccc3cccnc23)c1` here?
A: Its CC50 is 20.8 µM.

Q: For `CCCn1c(=O)n(Cc2ccc(C(=O)NCCCOC)cc2)c(=O)c2ccccc21`, which CC50 [1] is on record?
A: Its CC50 is 22.8 µM.

Q: With `Cc1cccc(NC(=O)[C@@H]2CCCN2S(=O)(=O)c2cccc3cccnc23)c1C` as the compound, how does the CC50 [1] read?
A: The CC50 was 49.5 µM.

Q: For `CC(C)c1ccccc1NC(=O)[C@@H]1CCCN1S(=O)(=O)c1cccc2cccnc12`, which CC50 [1] is on record?
A: Its CC50 is 30.1 µM.
